Source: ChEMBL document CHEMBL1157464, “1-[(3-Aryloxy-3-aryl)propyl]-1H-imidazoles, new imidazoles with potent activity against Candida albicans and dermatophytes. Synthesis, structure-activity relationship, and molecular modeling studies” (J Med Chem, 2008)
Values after ≈ are worked out from the molar mass of the structure shown.

Tests used:
[1] = Cytotoxicity against human U937 cells assessed as reduction of cell viability after 24 hrs by MTT assay; type: cell-based, U-937
In short: (§1)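 U937 and K562 cells, from ATCC, plated at 5 × 10^4/mL in phenol-red-free RPMI-1640 with 20% FBS and penicillin/streptomycin. Compounds added 2 h later at 25–100 µg/mL, then 24 h at 37 °C. MTT at 1 mg/mL for 3 h, formazan dissolved in isopropanol with 0.1 N HCl, absorbance read at 570 nm. CC50 is the concentration reducing viability by 50% versus the drug-free control.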

[2] = Cytotoxicity against human K562 cells after assessed as reduction of cell viability 24 hrs by MTT assay; type: cell-based; in short: as §1
Candida parapsilosis = test: Antifungal activity against Candida parapsilosis ATCC 22019 at 35 degC after 48 hrs by broth microdilution test; type: functional; settings: Lodderomyces parapsilosis, ATCC 22019, 48 h; for MFC: read-out: MFC; for MIC: read-out: MIC
In short: (§2)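 Broth microdilution per NCCLS M27-A2. Stocks in 100% DMSO, diluted in RPMI 1640 with 0.165 M MOPS at pH 7.0; final range 0.25–128 µg/mL. Inoculum 1000–5000 cells/mL from SDA subcultures. […] C. parapsilosis ATCC22019 served as QC strain.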

Arthrodermataceae [3] = test: Antifungal activity against dermatophytes at 28 degC after 48 to 96 hrs by broth microdilution test
Candida albicans [4] = test: Antifungal activity against Candida albicans ATCC 10261 at 35 degC after 48 hrs by broth microdilution test; type: functional; settings: for MIC50: read-out: MIC50; in short: as §2
Arthrodermataceae [5] = test: Antifungal activity against dermatophytes at 28 degC after 5 days by broth microdilution test; settings: for MFC: Arthrodermataceae
Candida albicans [6] = test: Antifungal activity against Candida albicans ATCC 10261 at 35 degC after 48 to 96 hrs by broth microdilution test; type: functional
In short: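 Minimal fungicidal concentration for Candida. […] MFC is the lowest concentration allowing fewer than two colonies (99% killing).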

Arthrodermataceae [7] = test: Antifungal activity against dermatophytes at 28 degC after 7 days by broth microdilution test; type: functional; settings: 168 h
In short: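 Ten clinical isolates (two M. canis, five M. gypseum, three T. mentagrophytes) tested by NCCLS M38-A broth microdilution in MOPS-buffered RPMI 1640, pH 7.0, over 0.25–128 µg/mL. Conidial/hyphal suspension from PDA slants (28 °C, 7 days) adjusted to 65–70% transmittance at OD530, then diluted 1:50.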

Candida albicans [8] = test: Antifungal activity against fluconazole-resistant Candida albicans isolated from oropharyngeal or vaginal disease patient after 48 hrs by broth microdilution test; type: functional
Candida albicans [9] = test: Antifungal activity against fluconazole-sensitive Candida albicans Fe40 at 35 degC after 48 hrs by broth microdilution test; type: functional; in short: as §2
[10] = Candida albicans, ATCC 10261, 48 h, read-out: MIC
[11] = Candida albicans, ATCC 10261, 48 h
[12] = Candida albicans, ATCC 10261, 48 h, read-out: MIC90
[13] = Candida albicans, ATCC 10261, read-out: MFC

Cc1ccc(C(CCn2ccnc2)Oc2ccc(Cl)cc2Cl)cc1 (stereo not drawn)
CC50 at 24 h [1]: 150 µM
CC50 at 24 h [2]: 97 µM
MFC (Candida parapsilosis): 4 µg/mL (≈ 11.1 µM)
MIC (Candida parapsilosis): 1 µg/mL (≈ 2.77 µM)
MFC50 (Arthrodermataceae [3]): 16 µg/mL (≈ 44.3 µM)
MIC (Candida albicans [4]; [10]): 3.15 µg/mL (≈ 8.72 µM)
MIC50 (Candida albicans [4]; [11]): 4 µg/mL (≈ 11.1 µM)
MIC90 (Candida albicans [4]; [12]): 4 µg/mL (≈ 11.1 µM)
MFC90 (Arthrodermataceae [5]): 32 µg/mL (≈ 88.6 µM)
MFC (Arthrodermataceae [5]): 24 µg/mL (≈ 66.4 µM)
MFC50 (Candida albicans [6]): 8 µg/mL (≈ 22.1 µM)
MFC90 (Candida albicans [6]): 16 µg/mL (≈ 44.3 µM)
MFC (Candida albicans [6]; [13]): 8.4 µg/mL (≈ 23.3 µM)
MIC (Arthrodermataceae [7]): 12 µg/mL (≈ 33.2 µM)
MIC50 (Arthrodermataceae [7]): 8 µg/mL (≈ 22.1 µM)
MIC90 (Arthrodermataceae [7]): 16 µg/mL (≈ 44.3 µM)

Cc1ccc(C(CCn2cncn2)Oc2ccc(Cl)cc2Cl)cc1 (stereo not drawn)
MFC (Candida parapsilosis): 64 µg/mL (≈ 177 µM)
MIC (Candida parapsilosis): 32 µg/mL (≈ 88.3 µM)
MFC50 (Arthrodermataceae [3]): 32 µg/mL (≈ 88.3 µM)
MIC (Candida albicans [4]; [10]): > 128 µg/mL
MIC50 (Candida albicans [4]; [11]): > 128 µg/mL
MIC90 (Candida albicans [4]; [12]): > 128 µg/mL
MFC90 (Arthrodermataceae [5]): >128 µg/mL
MFC (Arthrodermataceae [5]): 122 µg/mL (≈ 336 µM)
MFC50 (Candida albicans [6]): >128 µg/mL
MFC90 (Candida albicans [6]): >128 µg/mL
MFC (Candida albicans [6]; [13]): > 128 µg/mL
MIC (Arthrodermataceae [7]): 17.6 µg/mL (≈ 48.6 µM)
MIC50 (Arthrodermataceae [7]): 16 µg/mL (≈ 44.2 µM)
MIC90 (Arthrodermataceae [7]): 32 µg/mL (≈ 88.3 µM)

CCC(C)n1ncn(-c2ccc(N3CCN(c4ccc(OC[C@@H]5CO[C@@](Cn6cncn6)(c6ccc(Cl)cc6Cl)O5)cc4)CC3)cc2)c1=O (stereo partly drawn) [ITRACONAZOLE]
MFC (Candida parapsilosis): 0.25 µg/mL (≈ 0.354 µM)
MIC (Candida parapsilosis): 0.06 µg/mL (≈ 0.085 µM)
MIC (Candida albicans [8]): 16 µg/mL (≈ 22.7 µM)
MFC50 (Arthrodermataceae [3]): 1 µg/mL (≈ 1.42 µM)
MIC (Candida albicans [4]; [10]): 0.5 µg/mL (≈ 0.709 µM)
MIC50 (Candida albicans [4]; [11]): 0.5 µg/mL (≈ 0.709 µM)
MIC90 (Candida albicans [4]; [12]): 1 µg/mL (≈ 1.42 µM)
MFC90 (Arthrodermataceae [5]): 2 µg/mL (≈ 2.83 µM)
MFC (Arthrodermataceae [5]): 1.4 µg/mL (≈ 1.98 µM)
MFC50 (Candida albicans [6]): >1 µg/mL
MFC90 (Candida albicans [6]): >1 µg/mL
MFC (Candida albicans [6]; [13]): > 1 µg/mL
MIC (Candida albicans [9]): 0.031 µg/mL (≈ 0.0439 µM)
MIC (Arthrodermataceae [7]): 0.14 µg/mL (≈ 0.198 µM)
MIC50 (Arthrodermataceae [7]): 0.125 µg/mL (≈ 0.177 µM)
MIC90 (Arthrodermataceae [7]): 0.25 µg/mL (≈ 0.354 µM)

Cc1ccc(OC(CCn2ccnc2)c2ccccc2)cc1 (racemic)
CC50 at 24 h [1]: 141 µM
CC50 at 24 h [2]: 95.9 µM
MFC (Candida parapsilosis): 16 µg/mL (≈ 54.7 µM)
MIC (Candida parapsilosis): 2 µg/mL (≈ 6.84 µM)
MFC50 (Arthrodermataceae [3]): 32 µg/mL (≈ 109 µM)
MIC (Candida albicans [4]): 9.4 µg/mL (≈ 32.1 µM)
MIC90 (Candida albicans [4]): 16 µg/mL (≈ 54.7 µM)
MIC50 (Candida albicans [4]; [11]): 8 µg/mL (≈ 27.4 µM)
MFC90 (Arthrodermataceae [5]): 32 µg/mL (≈ 109 µM)
MFC (Arthrodermataceae [5]): 28.8 µg/mL (≈ 98.5 µM)
MFC (Candida albicans [6]): 13.6 µg/mL (≈ 46.5 µM)
MFC50 (Candida albicans [6]): 16 µg/mL (≈ 54.7 µM)
MFC90 (Candida albicans [6]): 16 µg/mL (≈ 54.7 µM)
MIC (Arthrodermataceae [7]): 17.2 µg/mL (≈ 58.8 µM)
MIC50 (Arthrodermataceae [7]): 16 µg/mL (≈ 54.7 µM)
MIC90 (Arthrodermataceae [7]): 32 µg/mL (≈ 109 µM)

CC(C)(C)c1ccc(OC(CCn2ccnc2)c2ccc(Cl)cc2)cc1 (stereo not drawn)
MFC (Candida parapsilosis): 4 µg/mL (≈ 10.8 µM)
MIC (Candida parapsilosis): 2 µg/mL (≈ 5.42 µM)
MFC50 (Arthrodermataceae [3]): 16 µg/mL (≈ 43.4 µM)
MIC (Candida albicans [4]; [10]): 57.1 µg/mL (≈ 155 µM)
MIC50 (Candida albicans [4]; [11]): 64 µg/mL (≈ 173 µM)
MIC90 (Candida albicans [4]; [12]): 64 µg/mL (≈ 173 µM)
MFC90 (Arthrodermataceae [5]): 32 µg/mL (≈ 86.7 µM)
MFC (Arthrodermataceae [5]): 26 µg/mL (≈ 70.5 µM)
MFC50 (Candida albicans [6]): 64 µg/mL (≈ 173 µM)
MFC90 (Candida albicans [6]): 64 µg/mL (≈ 173 µM)
MFC (Candida albicans [6]; [13]): 64 µg/mL (≈ 173 µM)
MIC (Arthrodermataceae [7]): 9.2 µg/mL (≈ 24.9 µM)
MIC50 (Arthrodermataceae [7]): 8 µg/mL (≈ 21.7 µM)
MIC90 (Arthrodermataceae [7]): 16 µg/mL (≈ 43.4 µM)

CCc1ccc(OC(CCn2ccnc2)c2ccc(Cl)cc2)cc1 (stereo not drawn)
CC50 at 24 h [1]: 265 µM
CC50 at 24 h [2]: 185 µM
MFC (Candida parapsilosis): 16 µg/mL (≈ 46.9 µM)
MIC (Candida parapsilosis): 8 µg/mL (≈ 23.5 µM)
MIC (Candida albicans [4]; [10]): 6.5 µg/mL (≈ 19.1 µM)
MIC50 (Candida albicans [4]; [11]): 8 µg/mL (≈ 23.5 µM)
MIC90 (Candida albicans [4]; [12]): 8 µg/mL (≈ 23.5 µM)
MFC50 (Candida albicans [6]): 8 µg/mL (≈ 23.5 µM)
MFC90 (Candida albicans [6]): 16 µg/mL (≈ 46.9 µM)
MFC (Candida albicans [6]; [13]): 12.5 µg/mL (≈ 36.7 µM)

Clc1cc(Cl)cc(OC(CCn2ccnc2)c2ccccc2)c1 (stereo not drawn)
MFC (Candida parapsilosis): 4 µg/mL (≈ 11.5 µM)
MIC (Candida parapsilosis): 0.5 µg/mL (≈ 1.44 µM)
MFC50 (Arthrodermataceae [3]): 16 µg/mL (≈ 46.1 µM)
MIC (Candida albicans [4]; [10]): 13.8 µg/mL (≈ 39.7 µM)
MIC50 (Candida albicans [4]; [11]): 16 µg/mL (≈ 46.1 µM)
MIC90 (Candida albicans [4]; [12]): 16 µg/mL (≈ 46.1 µM)
MFC90 (Arthrodermataceae [5]): 16 µg/mL (≈ 46.1 µM)
MFC (Arthrodermataceae [5]): 15 µg/mL (≈ 43.2 µM)
MFC50 (Candida albicans [6]): 32 µg/mL (≈ 92.2 µM)
MFC90 (Candida albicans [6]): 64 µg/mL (≈ 184 µM)
MFC (Candida albicans [6]; [13]): 29.8 µg/mL (≈ 85.8 µM)
MIC (Arthrodermataceae [7]): 7.2 µg/mL (≈ 20.7 µM)
MIC50 (Arthrodermataceae [7]): 8 µg/mL (≈ 23 µM)
MIC90 (Arthrodermataceae [7]): 8 µg/mL (≈ 23 µM)

Clc1ccc(C(OCCn2ccnc2)c2ccccc2)c(Cl)c1.O=[N+]([O-])O (stereo not drawn)
MFC (Candida parapsilosis): 32 µg/mL
MIC (Candida parapsilosis): 16 µg/mL
MFC50 (Arthrodermataceae [3]): 8 µg/mL
MIC (Candida albicans [4]; [10]): 46.1 µg/mL
MIC50 (Candida albicans [4]; [11]): 32 µg/mL
MIC90 (Candida albicans [4]; [12]): 64 µg/mL
MFC90 (Arthrodermataceae [5]): 8 µg/mL
MFC (Arthrodermataceae [5]): 7.5 µg/mL
MFC50 (Candida albicans [6]): 128 µg/mL
MFC90 (Candida albicans [6]): >256 µg/mL
MFC (Candida albicans [6]; [13]): 158 µg/mL
MIC (Arthrodermataceae [7]): 7 µg/mL
MIC50 (Arthrodermataceae [7]): 8 µg/mL
MIC90 (Arthrodermataceae [7]): 8 µg/mL

Clc1ccc(C(CCn2ccnc2)OCc2ccc(Cl)cc2Cl)cc1 (stereo not drawn)
MFC (Candida parapsilosis): 32 µg/mL (≈ 80.9 µM)
MIC (Candida parapsilosis): 4 µg/mL (≈ 10.1 µM)
MFC50 (Arthrodermataceae [3]): 16 µg/mL (≈ 40.4 µM)
MIC (Candida albicans [4]; [10]): 60.2 µg/mL (≈ 152 µM)
MIC50 (Candida albicans [4]; [11]): 64 µg/mL (≈ 162 µM)
MIC90 (Candida albicans [4]; [12]): 64 µg/mL (≈ 162 µM)
MFC90 (Arthrodermataceae [5]): 16 µg/mL (≈ 40.4 µM)
MFC (Arthrodermataceae [5]): 17.3 µg/mL (≈ 43.7 µM)
MFC50 (Candida albicans [6]): 64 µg/mL (≈ 162 µM)
MFC90 (Candida albicans [6]): 64 µg/mL (≈ 162 µM)
MFC (Candida albicans [6]; [13]): 62 µg/mL (≈ 157 µM)
MIC (Arthrodermataceae [7]): 7 µg/mL (≈ 17.7 µM)
MIC50 (Arthrodermataceae [7]): 8 µg/mL (≈ 20.2 µM)
MIC90 (Arthrodermataceae [7]): 8 µg/mL (≈ 20.2 µM)
